According to ChEMBL document CHEMBL1123216, “Sustained brain-specific delivery of estradiol causes long-term suppression of luteinizing hormone secretion” (J Med Chem, 1986):

Legend:
Format in all cases: functional, organism-based
Rattus norvegicus [1] = test: Serum concentration of LH 18 days after intravenous administration in Orchidectomized rats
How it was run: (§1)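 Male rats given a single iv dose (2.1 or 3.0 mg/kg, dimethyl sulfoxide vehicle at 0.5 mL/kg) 2 weeks after orchidectomy. At 12, 18 or 24 days they were killed by decapitation and serum LH was measured by radioimmunoassay, expressed against reference preparation LH-RP-2. Samples assayed in duplicate; mean ± SEM, 6–7 animals per group.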

Rattus norvegicus [2] = test: Serum concentration of estradiol 18 days after intravenous administration in Orchidectomized rats
How it was run: (§2)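 Male rats were orchidectomized and 2 weeks later given a single iv dose (2.1 or 3.0 mg/kg, dimethyl sulfoxide vehicle). After decapitation at 12, 18 or 24 days, serum estradiol was measured by a published radioimmunoassay in modified form, in duplicate. Assay sensitivity limit was 20 pg/mL. Values are mean ± SEM, with the number of samples below the limit given per group.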

Rattus norvegicus [3] = test: Serum concentration of LH 24 days after intravenous administration in Orchidectomized rats; how it was run: as §1
Rattus norvegicus [4] = test: Serum concentration of estradiol 12 days after intravenous administration in Orchidectomized rats; how it was run: as §2
Rattus norvegicus [5] = test: Serum concentration of LH 12 days after intravenous administration in Orchidectomized rats; how it was run: as §1
Rattus norvegicus [6] = test: Serum concentration of estradiol 24 days after intravenous administration in Orchidectomized rats; how it was run: as §2

Structure (SMILES) | Concentration (Rattus norvegicus [1]) [ng/mL] | Concentration (Rattus norvegicus [2]) [ng/mL] | Concentration (Rattus norvegicus [3]) [ng/mL] | Concentration (Rattus norvegicus [4]) [ng/mL] | Concentration (Rattus norvegicus [5]) [ng/mL] | Concentration (Rattus norvegicus [6]) [ng/mL]
CN1C=CCC(C(=O)O[C@H]2CC[C@H]3[C@@H]4CCc5cc(O)ccc5[C@H]4CC[C@]23C)=C1 | 1.7 | < 0.02 | 2.9 | 0.0259 | 0.8 | 0.0241
C[C@]12CC[C@@H]3c4ccc(O)cc4CC[C@H]3[C@@H]1CC[C@@H]2O | 12.1 | < 0.02 | 11.6 | 0.0293 | 12.9 | 0.0312
C[S+](C)[O-] | 12.4 | < 0.02 | 8.6 | 0.0275 | 6.8 | 0.0244
